Measurements reported in ChEMBL document CHEMBL4138167, “Cytotoxicity, Hemolytic Toxicity, and Mechanism of Action of Pulsatilla Saponin D and Its Synthetic Derivatives” (J Nat Prod, 2018).
Active and inactive are the calls of the source. The calls are words filed in the database; no cut-off is given here.

Assays:
KB = experiment: Cytotoxicity against human KB cells after 72 hrs by sulforhodamine B assay; assay type: functional, cell-based
[1] = (§1) Cytotoxicity against human KBVIN cells after 72 hrs by sulforhodamine B assay; assay type: functional, cell-based
A549 [2] = experiment: Cytotoxicity against human A549 cells after 72 hrs by sulforhodamine B assay; assay type: functional, cell-based; conditions: for IC50: A549, 72 h
MDA-MB-231 = experiment: Cytotoxicity against human MDA-MB-231 cells after 72 hrs by sulforhodamine B assay; assay type: functional, cell-based; conditions: for IC50: MDA-MB-231, 72 h
MCF7 = experiment: Cytotoxicity against human MCF7 cells after 72 hrs by sulforhodamine B assay; assay type: functional, cell-based; conditions: for IC50: MCF7, 72 h
A549 [3] = experiment: Induction of apoptosis in human A549 cells assessed as reduction in procaspase-8 level at 2 to 8 uM by Western blot analysis; assay type: functional, cell-based
How it was run: (§2)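 A549 cells exposed 24 h; lysed in Tris-Cl pH 6.8/4% SDS/glycerol/β-mercaptoethanol/PMSF/aprotinin buffer, cleared 12000g 15 min 4 °C, protein by BCA; 10-15% SDS-PAGE, PVDF transfer, primary antibodies overnight 4 °C, HRP secondaries, ECL detection; Lam A as loading control.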

A549 [4] = experiment: Cell cycle arrest in human A549 cells assessed as accumulation at G1-phase at 4 uM after 24 hrs by propidium iodide staining based flow cytometric analysis (reference value: 46.6%); assay type: functional
Homo sapiens = species on record: Homo sapiens; experiment: as §1; assay type: functional, cell-based
A549 [5] = experiment: Induction of apoptosis in human A549 cells assessed as late apoptotic cells at 4 uM after 24 hrs by Annexin-V-FITC/propidium iodide staining based flow cytometric method (reference value: 2.97%); assay type: functional
A549 [6] = experiment: Cell cycle arrest in human A549 cells assessed as accumulation at G1-phase at 2 uM after 24 hrs by propidium iodide staining based flow cytometric analysis (reference value: 46.6%); assay type: functional
A549 [7] = experiment: Induction of apoptosis in human A549 cells assessed as early apoptotic cells at 2 uM after 24 hrs by Annexin-V-FITC/propidium iodide staining based flow cytometric method (reference value: 1.43%); assay type: functional
A549 [8] = experiment: Induction of apoptosis in human A549 cells assessed as early apoptotic cells at 4 uM after 24 hrs by Annexin-V-FITC/propidium iodide staining based flow cytometric method (reference value: 1.43%); assay type: functional
A549 [9] = experiment: Induction of apoptosis in human A549 cells assessed as late apoptotic cells at 2 uM after 24 hrs by Annexin-V-FITC/propidium iodide staining based flow cytometric method (reference value: 2.97%); assay type: functional
[10] = Hemolytic activity against New Zealand rabbit erythrocytes measured after 60 mins; assay type: ADME, cell-based, Oryctolagus cuniculus, Erythrocyte; conditions: read-out: HD50
How it was run: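 Nonheparinized rabbit blood; erythrocytes washed three times in PBS pH 7.4, 10% suspension; compounds from 10 mM DMSO stock diluted in PBS to 5-500 μM; 100 μL suspension plus 1 mL sample, 37 °C 60 min with periodic stirring; centrifuged, supernatant A540; distilled water = 100% hemolysis, PBS blank subtracted; triplicate; HD50 = concentration giving 50% maximal hemolysis.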

A549 [11] = experiment: Induction of apoptosis in human A549 cells assessed as early apoptotic cells at 8 uM after 24 hrs by Annexin-V-FITC/propidium iodide staining based flow cytometric method (reference value: 1.43%); assay type: functional
A549 [12] = experiment: Induction of apoptosis in human A549 cells assessed as reduction in procaspase-3 level at 2 to 8 uM by Western blot analysis; assay type: functional, cell-based; how it was run: as §2
A549 [13] = experiment: Cell cycle arrest in human A549 cells assessed as accumulation at G1-phase at 8 uM after 24 hrs by propidium iodide staining based flow cytometric analysis (reference value: 46.6%); assay type: functional
A549 [14] = experiment: Induction of apoptosis in human A549 cells assessed as late apoptotic cells at 8 uM after 24 hrs by Annexin-V-FITC/propidium iodide staining based flow cytometric method (reference value: 2.97%); assay type: functional
A549 [15] = experiment: Induction of apoptosis in human A549 cells assessed as increase in cleaved PARP level at 2 to 8 uM by Western blot analysis; assay type: functional, cell-based; how it was run: as §2
A549 [16] = experiment: Induction of apoptosis in human A549 cells assessed as reduction in procaspase-9 level at 2 to 8 uM by Western blot analysis; assay type: functional, cell-based; how it was run: as §2
A549 [17] = experiment: Cytotoxicity against human A549 cells after 48 hrs by MTT assay; assay type: functional, cell-based; conditions: A549, 48 h

Row | SMILES | IC50 (KB) [µM] | IC50 [1] [µM] | IC50 (A549 [2]) [µM] | IC50 (MDA-MB-231) [µM] | IC50 (MCF7) [µM] | HC50 at 1 h [10] [µM] | IC50 (A549 [17]) [µM] | other results
1 | CC1(C)CC[C@]2(C(=O)NCC(=O)O)CC[C@]3(C)C(=CC[C@@H]4[C@@]5(C)CC[C@H](O)[C@@](C)(CO)[C@@H]5CC[C@]43C)[C@@H]2C1 | > 10 | > 10 | > 10 | > 10 | > 10 |  |  | 
2 | CCOC(=O)CCCNC(=O)[C@]12CCC(C)(C)C[C@H]1C1=CC[C@@H]3[C@@]4(C)CC[C@H](OC(C)=O)[C@@](C)(COC(C)=O)[C@@H]4CC[C@@]3(C)[C@]1(C)CC2 | 3.6 | 5.1 | 2.8 |  | 8.6 | > 500 |  | Activity (KB): Dose-dependent effect; Activity (A549 [3]): Active; Activity (A549 [4]): 61.1%; Activity (Homo sapiens): Dose-dependent effect; Activity (A549 [2]): Dose-dependent effect; Activity (A549 [5]): 4.4%; Activity (A549 [6]): 53.4%; Activity (MDA-MB-231): Dose-dependent effect; Activity (A549 [7]): 14.8%; Activity (A549 [8]): 26.5%; Activity (A549 [9]): 3.8%; Activity (A549 [11]): 30.3%; Activity (A549 [12]): Active; Activity (A549 [13]): 68.4%; Activity (A549 [14]): 4.87%; Activity (A549 [15]): Active; Activity (A549 [16]): Active; Activity (MCF7): Dose-dependent effect
3 | C[C@@H]1O[C@@H](O[C@H]2[C@H](O[C@H]3CC[C@@]4(C)[C@@H](CC[C@]5(C)[C@@H]4CC(=O)[C@]46OC(=O)[C@@]7(CCC(C)(C)C[C@H]74)CC[C@@]56C)[C@]3(C)CO)OC[C@H](O[C@@H]3O[C@H](CO)[C@@H](O)[C@H](O)[C@H]3O)[C@@H]2O)[C@H](O)[C@H](O)[C@H]1O |  |  |  |  |  | 290 | > 10 | 
4 | CC1(C)CC[C@]2(C(=O)O)CC[C@]3(C)C(=CC[C@@H]4[C@@]5(C)CC[C@H](O)[C@@](C)(CO)[C@@H]5CC[C@]43C)[C@@H]2C1 [HEDERAGENIN] | > 10 | > 10 | > 10 | > 10 | > 10 |  |  | 
5 | CCOC(=O)CNC(=O)[C@]12CCC(C)(C)C[C@H]1C1=CC[C@@H]3[C@@]4(C)CC[C@H](OC(C)=O)[C@@](C)(COC(C)=O)[C@@H]4CC[C@@]3(C)[C@]1(C)CC2 | 4.2 | 4.9 | 4.6 | 5.5 | 7.7 |  |  | 
6 | CC1(C)CC[C@]2(C(=O)NCCCCCC(=O)O)CC[C@]3(C)C(=CC[C@@H]4[C@@]5(C)CC[C@H](O)[C@@](C)(CO)[C@@H]5CC[C@]43C)[C@@H]2C1 | > 10 | > 10 | > 10 | > 10 | > 10 |  |  | 
7 | C[C@@H]1O[C@@H](O[C@H]2[C@H](O[C@H]3CC[C@@]4(C)[C@@H](CC[C@]5(C)[C@@H]4C(=O)C=C4[C@@H]6CC(C)(C)CC[C@]6(C(=O)NCC(=O)O)CC[C@]45C)[C@]3(C)CO)OC[C@H](O[C@@H]3O[C@H](CO)[C@@H](O)[C@H](O)[C@H]3O)[C@@H]2O)[C@H](O)[C@H](O)[C@H]1O |  |  |  |  |  |  | > 10 | 
8 | CC1(C)CC[C@]2(C(=O)NCCCC(=O)O)CC[C@]3(C)C(=CC[C@@H]4[C@@]5(C)CC[C@H](O)[C@@](C)(CO)[C@@H]5CC[C@]43C)[C@@H]2C1 | > 10 | > 10 | > 10 | > 10 | > 10 |  |  | 
9 | C[C@@H]1O[C@@H](O[C@H]2[C@H](O[C@H]3CC[C@@]4(C)[C@@H](CC[C@]5(C)[C@@H]4C[C@H](O)[C@]46OC(=O)[C@@]7(CCC(C)(C)C[C@H]74)CC[C@]65C)[C@]3(C)CO)OC[C@H](O[C@@H]3O[C@H](CO)[C@@H](O)[C@H](O)[C@H]3O)[C@@H]2O)[C@H](O)[C@H](O)[C@H]1O |  |  |  |  |  | 308 | > 10 | 
10 | CC(=O)O[C@H]1C(=O)[C@@]2(C)[C@H]([C@H](OC(=O)c3ccccc3)[C@]3(O)C[C@H](OC(=O)[C@H](O)[C@@H](NC(=O)c4ccccc4)c4ccccc4)C(C)=C1C3(C)C)[C@]1(OC(C)=O)CO[C@@H]1C[C@@H]2O [PACLITAXEL] |  | 1.86 |  |  |  |  |  | 
11 | CCOC(=O)CCCCCNC(=O)[C@]12CCC(C)(C)C[C@H]1C1=CC[C@@H]3[C@@]4(C)CC[C@H](OC(C)=O)[C@@](C)(COC(C)=O)[C@@H]4CC[C@@]3(C)[C@]1(C)CC2 | 6.9 | > 10 | 5.1 |  | > 10 |  |  | 
12 | C[C@@H]1O[C@@H](O[C@H]2[C@H](O[C@H]3CC[C@@]4(C)[C@@H](CC[C@]5(C)[C@@H]4CC=C4[C@@H]6CC(C)(C)CC[C@]6(C(=O)O)CC[C@]45C)[C@]3(C)CO)OC[C@H](O[C@@H]3O[C@H](CO)[C@@H](O)[C@H](O)[C@H]3O)[C@@H]2O)[C@H](O)[C@H](O)[C@H]1O [HEDERACOLCHISIDE A] |  |  |  |  |  |  | 6 | 
13 | C[C@@H]1O[C@@H](O[C@H]2[C@H](O[C@H]3CC[C@@]4(C)[C@@H](CC[C@]5(C)[C@@H]4CC(=O)[C@@H]4[C@@H]6CC(C)(C)CC[C@]6(C(=O)O)CC[C@]45C)[C@]3(C)CO)OC[C@H](O[C@@H]3O[C@H](CO)[C@@H](O)[C@H](O)[C@H]3O)[C@@H]2O)[C@H](O)[C@H](O)[C@H]1O |  |  |  |  |  | 73.1 | > 10 | 
14 | CC(=O)OC[C@@]1(C)[C@@H]2CC[C@]3(C)[C@H](CC=C4[C@@H]5CC(C)(C)CC[C@]5(C(=O)O)CC[C@]43C)[C@@]2(C)CC[C@@H]1OC(C)=O | 7.4 | 8.5 | 6.2 | > 10 | > 10 |  |  | 
15 | C[C@@H]1O[C@@H](O[C@H]2[C@H](O[C@H]3CC[C@@]4(C)[C@@H](CC[C@]5(C)[C@@H]4C(=O)C=C4[C@@H]6CC(C)(C)CC[C@]6(C(=O)O)CC[C@]45C)[C@]3(C)CO)OC[C@H](O[C@@H]3O[C@H](CO)[C@@H](O)[C@H](O)[C@H]3O)[C@@H]2O)[C@H](O)[C@H](O)[C@H]1O |  |  |  |  |  | 239 | > 10 | 
